According to ChEMBL document CHEMBL1125919, “Water-soluble cholesteryl-containing phosphorothioate monogalactosides: synthesis, properties, and use in lowering blood cholesterol by directing plasma lipoproteins to the liver” (1991):

Columns and labels:
[1] = species on record: Homo sapiens; experiment: Carbohydrate in the Lipoprotein -deficient serum(LPDS) along with compound was measured in human serum; format: functional
In short: (§1)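 Human serum (1.6 mL) mixed with 0.4 mL of a 10 mM glycolipid solution in PBS (2 mM final), or with PBS alone, for 10 min at room temperature. Density-gradient ultracentrifugation in KBr/NaCl then gave VLDL (d<1.006), LDL (1.006–1.063), HDL (1.063–1.210) and LPDS (d>1.210 g/mL) fractions. Each fraction was dialyzed against PBS and assayed for cholesterol and carbohydrate, reported as total μg per fraction.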

[2] = species on record: Homo sapiens; experiment: Carbohydrate in the Total along with compound was measured in human serum; format: functional; in short: as §1
[3] = species on record: Homo sapiens; experiment: Carbohydrate in the high density lipoprotein (HDL) along with compound was measured in human serum; format: functional; in short: as §1
[4] = species on record: Homo sapiens; experiment: Carbohydrate in the low density lipoprotein (LDL) along with compound was measured in human serum; format: functional; in short: as §1
[5] = species on record: Homo sapiens; experiment: Cholesterol in the Lipoprotein -deficient serum(LPDS) along with compound was measured in human serum; format: functional; in short: as §1
[6] = species on record: Homo sapiens; experiment: Cholesterol in the Total along with compound was measured in human serum; format: functional; in short: as §1
[7] = species on record: Homo sapiens; experiment: Cholesterol in the high density lipoprotein (HDL) along with compound was measured in human serum; format: functional; in short: as §1
[8] = species on record: Homo sapiens; experiment: Cholesterol in the low density lipoprotein (LDL) along with compound was measured in human serum; format: functional; in short: as §1
[9] = species on record: Homo sapiens; experiment: Cholesterol in the very low density lipoprotein (VLDL) along with compound was measured in human serum; format: functional; in short: as §1
[10] = Ratio of carbohydrate in HDL to cholesterol level in HDL; format: functional
In short: (§2)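 Same serum incubation (2 mM final, 10 min, room temperature) and density-gradient fractionation into LDL and HDL. The ratio is μg carbohydrate per μg total cholesterol in each fraction. Values in parentheses compare the ratio with the PBS-only serum lipoproteins.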

[11] = Ratio of carbohydrate in LDL to cholesterol level in LDL; format: functional; in short: as §2
[12] = species on record: Homo sapiens; experiment: Carbohydrate in the very low density lipoprotein (VLDL) along with compound was measured in human serum; format: functional; in short: as §1
[13] = species on record: Rattus norvegicus; experiment: Effects of N-acetyl-galactosamine on compound stimulated liver association of [125I]LDL measured in serum of rats; format: functional
In short: (§3)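 Glycolipid mixed with [125I]LDL at 0.3 mg/mg apolipoprotein or with [125I]HDL at 1.0 mg/mg, then held 10 min at room temperature. The mixture was given intravenously at 50 μg apolipoprotein/kg to pentobarbital-anaesthetized male Wistar rats. N-acetylgalactosamine, N-acetylglucosamine (both 400 mg/kg) or PBS was preinjected 1 min before. At 5 min, TCA-precipitable serum radioactivity and liver-associated radioactivity were measured as % of dose. Mean ± SEM, 3–4 rats; Wilcoxon two-sample test.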

[14] = species on record: Rattus norvegicus; experiment: Effects of N-acetyl-glucosamine on compound stimulated liver association of [125I]HDL measured in liver of rats; format: functional; in short: as §3
[15] = species on record: Rattus norvegicus; experiment: Effects of N-acetyl-glucosamine on compound stimulated liver association of [125I]HDL measured in preinjcted rats; format: functional; in short: as §3
[16] = species on record: Rattus norvegicus; experiment: Effects of N-acetyl-glucosamine on compound stimulated liver association of [125I]LDL measured in liver of rats; format: functional; in short: as §3
[17] = species on record: Rattus norvegicus; experiment: Effects of N-acetyl-glucosamine on compound stimulated liver association of [125I]-LDL measured in serum of rats; format: functional; in short: as §3
[18] = species on record: Rattus norvegicus; experiment: Effects of N-acetyl-galactosamine on compound stimulated liver association of [125I]HDL measured in liver of rats; format: functional; in short: as §3
[19] = species on record: Rattus norvegicus; experiment: Effects of N-acetyl-galactosamine on compound stimulated liver association of [125I]HDL measured in serum of rats; format: functional; in short: as §3
[20] = species on record: Rattus norvegicus; experiment: Effects of N-acetyl-galactosamine on compound stimulated liver association of [125I]LDL measured in liver of rats; format: functional; in short: as §3
[21] = species on record: Homo sapiens; experiment: Carbohydrate in the high density lipoprotein (HDL) along with compound was measured in human serum
[22] = species on record: Homo sapiens; experiment: Carbohydrate in the very low density lipoprotein (VLDL) along with compound was measured in human serum

Row | SMILES | Carbohydrate [1] | Carbohydrate [2] | Carbohydrate [4] | Cholesterol [5] | Cholesterol [6] | Cholesterol [7] | Cholesterol [8] | Cholesterol [9] | Ratio [10] | Ratio [11] | Carbohydrate [12] | Carbohydrate [21] | also measured
1 | CC(C)CCCC(C)C1CCC2C3CC=C4CC(OCCOCCOCCOCCOP(O)(=S)OCCOCCOCCSC5OC(CO)C(O)C(O)C5O)CCC4(C)C3CCC12C (stereo not given) | 1720 µg | 2730 µg | 520 µg | 66 µg | 1947 µg | 484 µg | 1296 µg | 101 µg | 0.81 | 0.4 | 100 µg |  | Carbohydrate [3]: 390 µg
2 | CC(C)CCCC(C)C1CCC2C3CC=C4CC(OCCOCCOCCOCCOP(O)(=S)OCCO[C@@H]5O[C@H](CO)[C@H](O)[C@H](O)[C@H]5O)CCC4(C)C3CCC12C (stereo not given in full) | 1710 µg | 2790 µg | 480 µg | 70 µg | 1850 µg | 627 µg | 1048 µg | 104 µg | 0.8 | 0.45 | 100 µg | 500 µg | Dose [13]: 92.2%; Dose [14]: 22.2%; Dose [15]: 61.1%; Dose [16]: 61.6%; Dose [17]: 29.3%; Dose [18]: 5.8%; Dose [19]: 78.8%; Dose [20]: 5.1%; Carbohydrate [22]: 100 µg
3 | CC(C)CCCC(C)C1CCC2C3CC=C4CC(OCCOCCOCCOCCOP(O)(=S)OCCSC5OC(CO)C(O)C(O)C5O)CCC4(C)C3CCC12C (stereo not given) | 1590 µg | 2710 µg | 580 µg | 85 µg | 1885 µg | 500 µg | 1161 µg | 108 µg | 0.92 | 0.5 | 80 µg | 460 µg | 
